Data published in ChEMBL document CHEMBL3232890, “Novel structural hybrids of pyrazolobenzothiazines with benzimidazoles as cholinesterase inhibitors” (Eur J Med Chem, 2014).
Where a name gives a salt, the structure may show the parent alone.

How the values were obtained:
Cholinesterase = Cholinesterase (Equus caballus, UniProt P81908); test: Inhibition of BuChE in equine serum using butyrylthiocholine chloride as substrate preincubated with enzyme for 10 mins prior to substrate challenge for 15 mins by Ellman's method
[1] = Inhibition of electric eel AChE type VI-S using acetylthiocholine iodide as substrate preincubated with enzyme for 10 mins prior to substrate challenge for 15 mins by Ellman's method; design: species or system Electrophorus electricus
Method in brief: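 Enzyme was EeAChE at 0.5 U/mg or equine BuChE at 3.4 U/mg, diluted in Tris-HCl with 0.1% BSA. Eight to ten serial dilutions were preincubated for 10 min at 25 °C, then incubated for 15 min at 25 °C, and read at 405 nm in triplicate. IC50 came from linear regression.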

[2] = target: Cholinesterase (Equus caballus) (UniProt P81908); test: Inhibition of BuChE in equine serum using butyrylthiocholine chloride as substrate at 500 uM preincubated with enzyme for 10 mins prior to substrate challenge for 15 mins by Ellman's method
Method in brief: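 The compound was added from DMSO (1% final) at 0.5 mM final. Enzyme and compound were preincubated for 10 min at 25 °C, then incubated for 15 min at 25 °C, and absorbance was read at 405 nm. Blanks lacked enzyme or substrate.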

Cholinesterase, sequence (P81908 whole entry): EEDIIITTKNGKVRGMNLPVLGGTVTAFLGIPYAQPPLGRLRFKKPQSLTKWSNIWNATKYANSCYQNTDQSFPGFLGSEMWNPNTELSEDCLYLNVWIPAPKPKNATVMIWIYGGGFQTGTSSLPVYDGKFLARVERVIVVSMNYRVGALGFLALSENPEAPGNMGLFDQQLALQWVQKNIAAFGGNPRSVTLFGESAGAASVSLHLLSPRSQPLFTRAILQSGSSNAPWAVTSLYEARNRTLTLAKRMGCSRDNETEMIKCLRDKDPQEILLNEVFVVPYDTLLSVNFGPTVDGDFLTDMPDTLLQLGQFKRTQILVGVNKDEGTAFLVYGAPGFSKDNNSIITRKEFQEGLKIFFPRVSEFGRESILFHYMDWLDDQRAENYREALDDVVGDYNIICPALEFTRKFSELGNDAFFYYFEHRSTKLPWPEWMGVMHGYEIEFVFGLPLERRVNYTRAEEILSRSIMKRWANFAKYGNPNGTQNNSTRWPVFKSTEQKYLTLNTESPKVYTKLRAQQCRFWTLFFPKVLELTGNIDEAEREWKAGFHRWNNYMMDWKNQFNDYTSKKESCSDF
Cholinesterase (Equus caballus), sequence (P81908 whole entry): as above

Q: For `CN(C)C(=O)Oc1cccc([N+](C)(C)C)c1` [NEOSTIGMINE], which IC50 (Cholinesterase) is on record?
A: 49600 nM

Q: And the IC50 [1]?
A: 22200 nM

Q: With `Cc1ccc2[nH]c(-c3ccc(-n4nc5c(c4C)N(C)S(=O)(=O)c4ccccc4-5)cc3)nc2c1` as the compound, how does the IC50 (Cholinesterase) read?
A: 41 nM

Q: What about the IC50 [1] of the same compound?
A: 7530 nM

Q: For `Cc1c2c(nn1-c1ccc(-c3nc4cc(C(=O)O)ccc4[nH]3)cc1)-c1ccccc1S(=O)(=O)N2C`, which IC50 (Cholinesterase) is on record?
A: 26 nM

Q: What about the IC50 [1] of the same compound?
A: 1130 nM

Q: What does the source list for `CN1c2c(nn(-c3ccc(-c4nc5cc(Cl)ccc5[nH]4)cc3)c2-c2ccccc2)-c2ccccc2S1(=O)=O`?
A: IC50 (Cholinesterase): 9940 nM; IC50 [1]: 3020 nM

Q: Which IC50 (Cholinesterase) does the source give for `Cc1c2c(nn1-c1ccc(-c3nc4ccccc4[nH]3)cc1)-c1ccccc1S(=O)(=O)N2C` here?
A: 43 nM

Q: And the IC50 [1]?
A: 2910 nM

Q: For `CN1c2c(nn(-c3ccc(-c4nc5ccccc5o4)cc3)c2-c2ccccc2)-c2ccccc2S1(=O)=O`, which inhibition [2] is on record?
A: 36.5%

Q: What about the IC50 [1] of the same compound?
A: 54 nM

Q: For `CCOC(=O)c1ccc2[nH]c(-c3ccc(-n4nc5c(c4-c4ccccc4)N(C)S(=O)(=O)c4ccccc4-5)cc3)nc2c1`, which IC50 (Cholinesterase) is on record?
A: 180 nM

Q: What about the IC50 [1] of the same compound?
A: 13 nM

Q: With `Cc1c2c(nn1-c1ccc(-c3nc4cc(Cl)ccc4[nH]3)cc1)-c1ccccc1S(=O)(=O)N2C` as the compound, how does the inhibition [2] read?
A: 38.7%

Q: And the IC50 [1]?
A: 1020 nM

Q: Which results are given for `Cc1ccc2[nH]c(-c3ccc(-n4nc5c(c4-c4ccccc4)N(C)S(=O)(=O)c4ccccc4-5)cc3)nc2c1`?
A: inhibition [2]: 31.8%; IC50 [1]: 122 nM

Q: What does the source list for `Cc1c2c(nn1-c1ccc(-c3nc4ccccc4o3)cc1)-c1ccccc1S(=O)(=O)N2C`?
A: IC50 (Cholinesterase): 17 nM; IC50 [1]: 6920 nM

Q: With `Cc1c2c(nn1-c1ccc(-c3nc4cc(Br)ccc4[nH]3)cc1)-c1ccccc1S(=O)(=O)N2C` as the compound, how does the IC50 (Cholinesterase) read?
A: 49 nM

Q: And the IC50 [1]?
A: 541 nM

Q: With `CN1c2c(nn(-c3ccc(-c4nc5ccccc5[nH]4)cc3)c2-c2ccccc2)-c2ccccc2S1(=O)=O` as the compound, how does the IC50 (Cholinesterase) read?
A: 43 nM

Q: And the IC50 [1]?
A: 11 nM

Q: With `CN1c2c(nn(-c3ccc(-c4nc5cc(Br)ccc5[nH]4)cc3)c2-c2ccccc2)-c2ccccc2S1(=O)=O` as the compound, how does the IC50 (Cholinesterase) read?
A: 3230 nM

Q: What about the IC50 [1] of the same compound?
A: 6900 nM

Q: Which inhibition [2] does the source give for `CCOC(=O)c1ccc2[nH]c(-c3ccc(-n4nc5c(c4C)N(C)S(=O)(=O)c4ccccc4-5)cc3)nc2c1` here?
A: 29.5%

Q: And the IC50 [1]?
A: 993 nM

Q: For `COc1ccc2[nH]c(-c3ccc(-n4nc5c(c4-c4ccccc4)N(C)S(=O)(=O)c4ccccc4-5)cc3)nc2c1`, which inhibition [2] is on record?
A: 37.3%

Q: What about the IC50 [1] of the same compound?
A: 7130 nM

Q: With `Cc1cc2nc(-c3ccc(-n4nc5c(c4-c4ccccc4)N(C)S(=O)(=O)c4ccccc4-5)cc3)[nH]c2cc1C` as the compound, how does the inhibition [2] read?
A: 34.1%

Q: And the IC50 [1]?
A: 3820 nM

Q: What does the source list for `Cc1c2c(nn1-c1ccc(-c3nc4cncnc4[nH]3)cc1)-c1ccccc1S(=O)(=O)N2C`?
A: inhibition [2]: 35.5%; IC50 [1]: 1950 nM

Q: Which inhibition [2] does the source give for `CN1c2c(nn(-c3ccc(-c4nc5cc([N+](=O)[O-])ccc5[nH]4)cc3)c2-c2ccccc2)-c2ccccc2S1(=O)=O` here?
A: 30.7%

Q: What about the IC50 [1] of the same compound?
A: 7940 nM

Q: Which inhibition [2] does the source give for `Cc1c2c(nn1-c1ccc(-c3nc4cc([N+](=O)[O-])ccc4[nH]3)cc1)-c1ccccc1S(=O)(=O)N2C` here?
A: 38.5%

Q: What about the IC50 [1] of the same compound?
A: 492 nM

Q: With `COc1cc2c(cc1OC)C(=O)C(CC1CCN(Cc3ccccc3)CC1)C2` (configuration not stated) [DONEPEZIL HYDROCHLORIDE] as the compound, how does the IC50 [1] read?
A: 32 nM

Q: With `COc1ccc2[nH]c(-c3ccc(-n4nc5c(c4C)N(C)S(=O)(=O)c4ccccc4-5)cc3)nc2c1` as the compound, how does the IC50 (Cholinesterase) read?
A: 6920 nM

Q: What about the IC50 [1] of the same compound?
A: 1140 nM

Q: For `CN1c2c(nn(-c3ccc(-c4nc5cncnc5[nH]4)cc3)c2-c2ccccc2)-c2ccccc2S1(=O)=O`, which IC50 (Cholinesterase) is on record?
A: 1330 nM

Q: And the IC50 [1]?
A: 5220 nM

Q: For `Cc1cc2nc(-c3ccc(-n4nc5c(c4C)N(C)S(=O)(=O)c4ccccc4-5)cc3)[nH]c2cc1C`, which IC50 (Cholinesterase) is on record?
A: 273 nM

Q: And the IC50 [1]?
A: 41 nM

Q: For `CN1c2c(nn(-c3ccc(-c4nc5cc(C(=O)O)ccc5[nH]4)cc3)c2-c2ccccc2)-c2ccccc2S1(=O)=O`, which IC50 (Cholinesterase) is on record?
A: 4620 nM

Q: What about the IC50 [1] of the same compound?
A: 6110 nM
